The results in this text go back to the RNAGym collection of RNA variant scans (doi:10.1126/science.aae0568).

The chains are these.
B1: tRNA (parent)
chain: GUUCCGUUGGCGUAAUGGUAACGCGUCUCCCUCCUAAGGAGAAGACUGCGGGUUCGAGUCCCGUACGGAACG

Variants at the floor of the assay were thinned out.

Variants of B1 are the subject of this series. In words: yeast fitness relative to wild type (ratio to wild type); higher = fitter; tRNA-Arg(CCU), competitive growth, 37 C, YPD. The essentials: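 Gene amplicons from the start population and from each of six end populations were read by 100-nucleotide paired-end sequencing. Those end populations came from pooled Saccharomyces cerevisiae strains carrying tRNA-Arg(CCU) gene variants at the native locus, competed in YPD at 37°C for 24 hours. Fitness relative to wild type was worked out from changes in genotype frequencies. Genotypes needed ≥ 100 starting reads, and estimates < 0.5 were set to 0.5.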
Turning to U32G A42G G58A C61U A70G, the yeast fitness was at most 0.5.

For A21G C60U, the yeast fitness stood at 0.713.

On to A14G G51A, for which the yeast fitness came to 0.657.

As for G6A C30U U54A, the yeast fitness was at most 0.5.

A36C G38A G58A: the yeast fitness amounted to 0.562.

On to U2G A43G G56A, for which the yeast fitness was 0.589.

Turning to G17C C33G G48U, the yeast fitness is at most 0.5.

Regarding U3A U26C U59C, the yeast fitness was at most 0.5.

As for G6U C62U, the yeast fitness worked out at 0.831.

Regarding U3A U13C A69U, the yeast fitness came out at 0.72.

On to U19C C30A U47C, for which the yeast fitness was found to be 0.693.

As for U2G G9C G12A A42C C46A G68C, the yeast fitness is at most 0.5.

As to G12A U26C C27U C33A A45C C62G A69U, the yeast fitness is 0.553.

Regarding U19A A42G U47C, the yeast fitness was at most 0.5.

Turning to C4A A21G C60U, the yeast fitness was found to be 0.544.

Take U13G A42G: the yeast fitness was 0.733.

For U16G C24U U28C A36C U59C A65C, the yeast fitness is at most 0.5.

As to G6A G12A C34U G41A, the yeast fitness was 0.556.

With G9C C55U, the yeast fitness was 0.635.

In the case of U3C A21U A69U, the yeast fitness amounted to 0.537.

As to A43G U47C, the yeast fitness was 1.04.

On to C4G A42U G50C C62A G67U, for which the yeast fitness was at most 0.5.

U13A A14C U19C U32A G63C: the yeast fitness was 0.64.

Take C4G G18C A57C: the yeast fitness was at most 0.5.

On to U7A U8G C22U C30U A42G C61A, for which the yeast fitness is at most 0.5.

On to U19C A20C C33U A69C, for which the yeast fitness was at most 0.5.

For the variant U7C C31U G52A, the yeast fitness was at most 0.5.

For C34A C46A, the yeast fitness amounted to 0.691.

On to U7A A21G C30G A36G C46G A57U, for which the yeast fitness was 0.545.

Turning to G10C A36U U64C C66U A70C, the yeast fitness was at most 0.5.

In the case of C11U C55A G58C, the yeast fitness is at most 0.5.

In the case of A15U U26A C55A A70C, the yeast fitness is at most 0.5.

U7C C24G C31A: the yeast fitness is at most 0.5.

As for A43C C62A G63A C66G A69G, the yeast fitness is at most 0.5.

In the case of G12A C27G A43U, the yeast fitness was determined as 0.53.

As for U16A C33G C49A, the yeast fitness was 0.537.

As to A45C G51C U64C, the yeast fitness is at most 0.5.

U16A C33A C34A: the yeast fitness was at most 0.5.

Consider U8G U26A G52A, for which the yeast fitness was found to be 0.59.

For C24G G48A G58C, the yeast fitness was 0.735.

For C27G U32G A40U A42U C55G, the yeast fitness was at most 0.5.

Take C4A U7A A14G G17C: the yeast fitness is at most 0.5.

For the variant C22G C33U A40U U59A, the yeast fitness came to 0.514.

Take C30A C31G G39C: the yeast fitness was found to be 0.535.

Consider U19G C30U C55U A57G, for which the yeast fitness is at most 0.5.

Consider C4G G6A G23A A43G G48C, for which the yeast fitness is at most 0.5.

For the variant C22G A43C C46A C61G A70C, the yeast fitness is at most 0.5.

For the variant U3A C11A C33U A70C, the yeast fitness was at most 0.5.

Consider U8C A15G U19A C29A A36G G51A, for which the yeast fitness was at most 0.5.

On to C11U C31A A57C, for which the yeast fitness was at most 0.5.

In the case of G9A G38C, the yeast fitness was found to be 0.758.

G6A C22U A37G G68A A69G: the yeast fitness is at most 0.5.

Regarding U28A C46G, the yeast fitness came out at 0.76.

For the variant A15U U16A G18A C60U, the yeast fitness was at most 0.5.

Consider C11U C31G, for which the yeast fitness worked out at 0.791.

On to U35A C60A A65U A70G, for which the yeast fitness was at most 0.5.

For U3A C46G A70C, the yeast fitness amounted to 0.715.

For G18U C31U G63A, the yeast fitness stood at 0.527.

On to C4U A15G G23C A37U C49U A65U, for which the yeast fitness was 0.525.

As for U2A U13A A20C G44C C66U, the yeast fitness was at most 0.5.

For the variant U3A C24G C31U G52C, the yeast fitness is at most 0.5.

As for U13C U16G A43U, the yeast fitness was determined as 1.02.

On to C22A C31U, for which the yeast fitness stood at 1.07.

As to C11U U13G U19A C22G G25A A69U, the yeast fitness was at most 0.5.

Turning to U13A C33A A36U A70C, the yeast fitness was determined as 0.518.

With C24G C27U C33U G52C A65G, the yeast fitness is at most 0.5.

As to C5G C34A A36U G51C G56A, the yeast fitness stood at 0.797.

Turning to U28C A40U, the yeast fitness was 1.01.

C5U C11U A69U: the yeast fitness worked out at 0.734.

As to C30G C49A U53C G63A C66G, the yeast fitness was at most 0.5.

For the variant U3A U8A A43U C55U, the yeast fitness was at most 0.5.

Consider G6A C11A A14C U19C U32A A42C, for which the yeast fitness was 0.664.

C5A A37C C49A G68U: the yeast fitness is at most 0.5.

On to U32C G48C, for which the yeast fitness was found to be 0.862.

Take G38A A40C G56A C66U A70C: the yeast fitness is at most 0.5.

Take U7A A43U: the yeast fitness was 0.622.

As to G10A C22G C27U G56A, the yeast fitness is at most 0.5.

As for A15U G17A C29G, the yeast fitness was at most 0.5.

As to U16C G51A A65U, the yeast fitness is 0.572.

In the case of C29U U35A G38C A45U U59C, the yeast fitness was at most 0.5.

As for C31G G63A C66U, the yeast fitness was determined as 0.64.

Turning to C33U C62U G63A, the yeast fitness is at most 0.5.

Consider C5G C11G G12A C46U, for which the yeast fitness is at most 0.5.

U2A U16A C55G C60A: the yeast fitness was at most 0.5.

As for U7G G10C G58A, the yeast fitness was at most 0.5.

Take U7C A20G C61U: the yeast fitness amounted to 0.587.

Regarding U2C A20U, the yeast fitness is 0.91.

On to C4A A15G C33G C60A, for which the yeast fitness was at most 0.5.

Consider U7G C24G C27U C29A, for which the yeast fitness amounted to 0.6.

Consider C49G C55G C61G, for which the yeast fitness came out at 0.558.

Take A15C A21U C24U: the yeast fitness is at most 0.5.

On to A40G G48A, for which the yeast fitness was 1.01.

On to A15C C46U A57G C66A, for which the yeast fitness was at most 0.5.

Consider U26G C34G A37C C66A, for which the yeast fitness is at most 0.5.

For the variant C11G C22U G68C, the yeast fitness turned out to be 0.732.

In the case of G10C G12C G39A, the yeast fitness was at most 0.5.

Regarding U16A C24G A43C, the yeast fitness came out at 0.512.

Turning to C22U C27U C55A A57U C61G, the yeast fitness was at most 0.5.

In the case of C11U G39C C46U, the yeast fitness turned out to be 0.756.

Consider C31U C34U G38A C46U, for which the yeast fitness is 0.524.

G6A A40G A42G U59C: the yeast fitness worked out at 0.675.

Regarding U13A G18C A36G G41C G67A, the yeast fitness is at most 0.5.

Take A40U C49G A70U: the yeast fitness was determined as 0.535.

In the case of C5U C29U C34G, the yeast fitness was at most 0.5.

Consider G52C C61A, for which the yeast fitness was at most 0.5.

Turning to U8C U26G A42C, the yeast fitness is 0.703.

As for U3A A37C C61A, the yeast fitness is at most 0.5.

Regarding A20U U32G U35A C62U A69C, the yeast fitness was at most 0.5.

Consider C30A A37G A57G, for which the yeast fitness was at most 0.5.

As for U8G G17A G48C, the yeast fitness was at most 0.5.

On to A14C A42G A57U, for which the yeast fitness was at most 0.5.

Regarding C30U U32A A36U A37U C62U A69U, the yeast fitness is at most 0.5.

In the case of G39C G58C, the yeast fitness was 0.83.

Regarding U16A A43C, the yeast fitness is 0.906.

For the variant A20G C31G C61U, the yeast fitness was found to be 0.659.

For the variant C4G A43U A70U, the yeast fitness amounted to 0.623.

With G9C G52U, the yeast fitness was found to be 0.502.

Take A15C U19C C31G G56C C66U: the yeast fitness is at most 0.5.

With G25C G58C A65U, the yeast fitness was determined as 0.928.

As for A43G G50A G68U, the yeast fitness is at most 0.5.

In the case of C5A U19C C27U C29G C34A A42C U54A, the yeast fitness was at most 0.5.

Turning to U7A G12A, the yeast fitness worked out at 0.783.

As to U28A G41A G56A C62U, the yeast fitness was at most 0.5.

On to U28C G48A C60A C62U, for which the yeast fitness is at most 0.5.

Consider G48C A65G G67C, for which the yeast fitness is at most 0.5.

For A14G C31G, the yeast fitness was found to be 0.945.

Turning to A14U A21C G41A G67C, the yeast fitness is at most 0.5.

In the case of U3C A20G C33U A40G C62G A70U, the yeast fitness was at most 0.5.

In the case of A15C U16C A37C G50A U53A C61U, the yeast fitness turned out to be 0.58.

As to U16A A40G, the yeast fitness amounted to 0.913.

Turning to U3A A36G C62U, the yeast fitness worked out at 0.69.

On to U19A A21G C27U C33U G67C, for which the yeast fitness is at most 0.5.

Regarding C11U A42C C49G, the yeast fitness was at most 0.5.

For the variant U19C G63A, the yeast fitness was determined as 0.918.

For the variant C11A G38A, the yeast fitness was determined as 0.579.

G25C A57G: the yeast fitness is 0.892.

As for G12C C27U, the yeast fitness came out at 0.805.

As for C27G C60U C61G, the yeast fitness was found to be 0.681.

On to U2C A36U A65C, for which the yeast fitness was at most 0.5.

Take U3C C31U A65C: the yeast fitness was found to be 0.791.

On to G18C C29U A43G C49A, for which the yeast fitness is at most 0.5.

Take U13A C24G U28A C30U C31G G41C G56A A57C: the yeast fitness was at most 0.5.

In the case of U19G A20U A69U, the yeast fitness came to 0.86.

As to G6A G63C, the yeast fitness worked out at 0.727.

In the case of U13A A42U A57C C61U A65U, the yeast fitness was at most 0.5.

For the variant U7A C29G A36C C62A, the yeast fitness is at most 0.5.

Regarding C4A U8C U47C, the yeast fitness amounted to 0.579.

For C4A G6A A21C C24U, the yeast fitness was found to be 0.562.

Take U8A C11U U47G G67A: the yeast fitness was at most 0.5.

As to G10C A14U, the yeast fitness amounted to 0.546.

In the case of C4G U8C C24U A43G, the yeast fitness turned out to be 0.527.

In the case of U59A A69U, the yeast fitness worked out at 0.817.

As to C34G A40C G48A, the yeast fitness was at most 0.5.

As to G25A C49U C55U, the yeast fitness was 0.683.

Turning to A14U G25A C61U, the yeast fitness was 0.649.

Take G6A C27A C30U G41C A43U C49A: the yeast fitness amounted to 0.52.

Regarding U35A A37G A43U A45C C61U, the yeast fitness was at most 0.5.

As for C5A C31A C49U, the yeast fitness was at most 0.5.

Turning to C29G U32A U64A, the yeast fitness was at most 0.5.

For U8C G23A G44C A45U C49A, the yeast fitness was at most 0.5.

Turning to C5A C29U, the yeast fitness was 0.731.

In the case of U47A C55G C66G, the yeast fitness was 0.639.

With C27G A45C C55G G58C, the yeast fitness is at most 0.5.

Consider C34U C66U G67A, for which the yeast fitness was at most 0.5.

For U16C C27G C29U U54C, the yeast fitness is 0.568.

As to C5A C24U A69C, the yeast fitness was 0.641.

Consider A14G C62G, for which the yeast fitness came to 0.688.
